PP1 inh: PP1-alpha phosphatase inhibitors, primary screen, counter-screen for PP5 inhibitor project, biochemical, fluorescence, OMFP substrate, single point | Serine/threonine-protein phosphatase PP1-alpha catalytic subunit (Homo sapiens), P62136 | purified PP1alpha | inhibition, % at 6.7 µM | 320,000 compounds, 0.9% hits;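 active means inhibition above the mean inhibition of all tested compounds plus 3 SD, computed separately for each screening campaign, cut at about 15% in these data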
CTSL1 counter: Fasciola hepatica cathepsin L1 inhibitors, primary screen, counter-screen for PFM18AAP inhibitor project, biochemical, QFRET, fluorogenic peptide substrate | recombinant F. hepatica cathepsin L1, Z-Leu-Arg-MCA fluorescence | inhibition, % at 5.96 µM | 300,000 compounds, 0.49% hits;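 active means inhibition above the mean of all tested compounds plus 3 SD, set per screening campaign, cut at about 17% in these data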
Myeloid diff 2: induction of myeloid progenitor differentiation, primary screen, cell-based, flow cytometry, MLPCN library | ER-HoxA9 myeloid progenitors, lysozyme-GFP differentiation | calls only at 10 µM | 360,000 compounds, 1% hits;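 active means normalized GFP-positive differentiation at or above the plate's own cutoff, the solvent-only control mean plus 3 SD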;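 further: cells exposed to compound for four days before flow analysis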
PP5 primary: PP5 phosphatase inhibitors, primary screen, biochemical, fluorescence; Serine/threonine-protein phosphatase 5 (Homo sapiens), P53041; purified PP5c, OMFP substrate fluorescence; inhibition, % at 6.7 µM; 320,000 compounds, 0.18% hits; AID 1987, 2009;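 active means inhibition above the campaign's mean inhibition across all tested compounds plus 3 SD, cut at about 9.5% in these data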
Target sequence (P53041 whole entry, looked up): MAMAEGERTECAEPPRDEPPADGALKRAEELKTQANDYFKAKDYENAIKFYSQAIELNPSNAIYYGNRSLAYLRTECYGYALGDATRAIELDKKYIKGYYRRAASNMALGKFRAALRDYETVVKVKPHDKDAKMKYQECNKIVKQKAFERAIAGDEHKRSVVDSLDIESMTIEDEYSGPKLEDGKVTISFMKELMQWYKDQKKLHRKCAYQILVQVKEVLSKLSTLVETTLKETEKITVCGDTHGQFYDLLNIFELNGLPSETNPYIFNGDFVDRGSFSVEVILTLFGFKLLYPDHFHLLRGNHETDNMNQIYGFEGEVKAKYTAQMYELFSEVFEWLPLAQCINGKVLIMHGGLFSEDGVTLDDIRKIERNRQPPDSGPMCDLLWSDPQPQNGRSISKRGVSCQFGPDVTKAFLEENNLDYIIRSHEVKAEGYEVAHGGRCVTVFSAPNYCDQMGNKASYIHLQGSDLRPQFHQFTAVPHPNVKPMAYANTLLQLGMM
NadD block: inhibitors of S. aureus NadD, primary screen, biochemical, colorimetric, uHTS. 360,000 compounds, 0.78% hits. purified NadD enzyme, colorimetric absorbance read-out. inhibition, % at 20 µM. Nicotinate-nucleotide adenylyltransferase NadD (Staphylococcus aureus N315); in the data active means inhibition above about 26%
core dimer inh: inhibitors of HCV core protein dimerization, primary screen, biochemical, TR-FRET, high-throughput; TR-FRET GST/Flag-core106 dimerization, 1536-well; inhibition, % at 5 µM; 300,000 compounds, 0.33% hits;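 active means inhibition above the mean of all tested compounds plus 3 SD, set per screening campaign, cut at about 45% in these data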
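test system = GST/Flag-tagged HCV core106 proteins | probe or stimulus = Eu donor and XL665 acceptor anti-tag antibodies | times = compound-protein-antibody incubation 4 h at 22.5 °C | signal = TR-FRET, excitation 340 nm, emission 617 and 671 nm | measure = percent inhibition of core106 dimerization signal | controls = wells lacking GST-core106 and wells with excess unlabelled core106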
NadD inh conf: inhibitors of S. aureus NadD, confirmation, biochemical, colorimetric, single concentration. inhibition, % at 20 µM. 2,000 compounds, 13% hits. purified S. aureus NadD, colorimetric enzyme assay. shares compounds with NadD block. AID 624309, 2012; in the data active means inhibition mostly above about 42%, no sharp cut-off; inactive means mostly below about 42%
Of the large screens only hits and unclear results are named; the others gave an inactive call (follow-up assays come after a bar, where shown). This is a sample that favours compounds with a hit; in the whole collection about 3.1% have one here.

CCOc1ccc(-c2cc(C(=O)Nc3ccc4c(c3)OCCO4)c3ccccc3n2)cc1	NadD block 33 | NadD inh conf inactive
Cc1noc(C)c1S(=O)(=O)N(C)C[C@H]1OCCCC[C@H](C)Oc2ccc(NC(=O)CCCN(C)C)cc2C(=O)N([C@H](C)CO)C[C@@H]1C	none (no result: PP1 inh, CTSL1 counter, PP5 primary, core dimer inh)
N#Cc1c(N2CCN(c3ccc(F)cc3)CC2)nc(N)c2c(N)nc3c(c12)CC(=O)N3C1CC1	NadD block 44 (no result: PP1 inh, CTSL1 counter, PP5 primary, core dimer inh) | NadD inh conf inactive
O=C(O)C1C2C=CC(O2)C1C(=O)Nc1ccccc1C(F)(F)F (stereo not drawn)	none
Cc1cc(-c2csc(N)n2)c(C)n1C	NadD block 74.6 | NadD inh conf inactive
CCSc1nnc(NC(=O)C2CCCN(C(=O)c3ccc(Cl)cc3)C2)s1 (stereo not drawn)	none (no result: PP1 inh, CTSL1 counter, PP5 primary, core dimer inh)
CCn1c(SCC(=O)Nc2nc(-c3ccc(C)cc3)cs2)nnc1-c1ccccc1O	NadD block 37.4 | NadD inh conf 43.1
O=C(Cn1cnc([N+](=O)[O-])c1)Nc1cc(Oc2ccc(Cl)cc2Cl)cc([N+](=O)[O-])c1	NadD block 31.8 (no result: Myeloid diff 2) | NadD inh conf inactive
O=C1CC(C(=O)N2CCCc3ccccc32)CN1c1ccc(F)cc1 (stereo not drawn)	none
O=C(CN1CCN(S(=O)(=O)c2cccc(Br)c2)CC1)N1CCCCC1	none (no result: CTSL1 counter, core dimer inh)
COc1ccccc1N(C)S(=O)(=O)c1ccc(C(=O)N(C)Cc2ccc(OC(F)F)cc2)cc1	none (no result: PP1 inh, CTSL1 counter, PP5 primary, core dimer inh)
Nc1c(C(=O)Nc2ccc(Br)cc2)sc2nc(-c3ccco3)ccc12	PP1 inh 16, NadD block 51 | NadD inh conf inactive
S=c1[nH]nc(-c2cc(-c3ccccc3)n[nH]2)n1/N=C/c1ccc(Cl)c(Cl)c1	NadD block 30 | NadD inh conf inactive
Cc1ccc(Cl)cc1N1CCN(C(=O)c2cc3c(=O)[nH]c4ccccc4c3n2C)CC1	NadD block 32 | NadD inh conf inactive
Cc1ccccc1-n1c(SCC(=O)N/N=C/C=C/c2ccccc2[N+](=O)[O-])nc2ccccc2c1=O	PP1 inh 17, NadD block 33 | NadD inh conf inactive
Cc1ccc(S(=O)(=O)N2C[C@H]3n4c(=O)ccc(=O)n4C[C@H](OC(=O)Nc4c(C)noc4C)[C@@]3(O)C2)cc1	none (no result: PP1 inh, CTSL1 counter, PP5 primary, core dimer inh)
CC1CCCCC1NC(=O)C(C)N1C(=O)c2ccccc2C1=O (stereo not drawn)	none (no result: CTSL1 counter, core dimer inh)
CC1=NN(c2ccc(Cl)cc2)C(=O)C1C(c1ccccc1O)c1c(C)[nH]n(-c2ccc(Cl)cc2)c1=O (stereo not drawn)	NadD block 31 | NadD inh conf 52
CCCCC1=CC2=CC(=O)C(C)(OC(=O)CC)C(=O)C2=CO1 (stereo not drawn)	NadD block 33 | NadD inh conf 45
COc1ccccc1-n1c(=O)c(C#N)c(-c2ccc([N+](=O)[O-])cc2)c2cc(C(=O)c3ccccc3O)cnc21	NadD block 38 | NadD inh conf inactive
Cn1nc(C(=O)OCC(=O)Nc2ccc(SC(F)F)cc2)c2ccccc2c1=O	none (no result: PP1 inh, CTSL1 counter, PP5 primary, core dimer inh)
COc1ccc(/C=C(\NC(=O)c2ccc(C)cc2)C(=O)NCCCn2ccnc2)cc1	none
COc1ccccc1-c1cc(C(=O)N/N=C/C=C/c2ccccc2[N+](=O)[O-])c2ccccc2n1	NadD block 38 | NadD inh conf inactive
O=C(Nc1c(C(=O)Nc2cccc(F)c2)oc2ccccc12)c1ccc2c(c1)OCO2	none
CC12C(=O)N(Cc3ccccc3)C(=O)C1C1C=CC2C1 (stereo not drawn)	none
O=C(NCCCO)/C(=C/c1ccc(-c2cccc([N+](=O)[O-])c2)o1)NC(=O)c1ccccc1	none
O=C(Nc1ccncc1)C1CCN(S(=O)(=O)c2ccc(Cl)c(C(F)(F)F)c2)CC1	none (no result: CTSL1 counter, core dimer inh)
COC(=O)c1ccc(NC(=O)COc2ccc(C3C(C#N)=C(N)Oc4c3ccc3ccccc43)cc2OC)cc1 (stereo not drawn)	PP1 inh 16, NadD block 51 | NadD inh conf inactive
NC(=O)[C@H]1CC2(CC(c3cccc(NC(=O)COc4ccc(Cl)cc4)c3)=NO2)CN1C(=O)Cc1ccc([N+](=O)[O-])cc1 (stereo partly drawn)	NadD block 33 | NadD inh conf inactive
S=c1[nH]nc(-c2cc(-c3ccsc3)n[nH]2)n1-c1cccc2ccccc12	NadD block 31.6 | NadD inh conf inactive
C#CCN(C[C@H]1[C@H](OC(=O)NCc2ccccc2)[C@H](OC(=O)NCc2ccccc2)C[C@H]2C(=O)N(c3ccccc3)C(=O)[C@@H]12)S(=O)(=O)c1ccc(C)cc1	NadD block 35 (no result: PP1 inh, CTSL1 counter, PP5 primary, core dimer inh) | NadD inh conf 48
CCC(=O)Nc1ccc(C2C(=O)c3ccccc3C2=O)cc1	none
Cc1c(C(=O)NNC(=O)c2csc(N3CCOCC3)n2)oc2ccc(Br)cc12	NadD block 32 (no result: PP1 inh, CTSL1 counter, PP5 primary, core dimer inh) | NadD inh conf inactive
COC(=O)c1cc(S(=O)(=O)NCC2CCN(CCc3ccc(OC)cc3)CC2)c[nH]1	none
COc1ccc(-c2oc(NC(C)=O)c(C#N)c2-c2ccc(OC)cc2)cc1	none
O=C(N/C(=C/c1cccc([N+](=O)[O-])c1)C(=O)N1CCOCC1)c1ccccc1Br	none
O=C(Nc1ccc(N2CCCC2)cc1)c1ccc([N+](=O)[O-])cc1Cl	NadD block 36 | NadD inh conf inactive
O=C(N[C@@H]1C/C=C\C[C@H](CC(=O)N(CCO)Cc2ccccc2)C(=O)N[C@@H](Cc2c[nH]c3ccccc23)COC1=O)OCC1c2ccccc2-c2ccccc21	NadD block 34.3 (no result: PP1 inh, CTSL1 counter, PP5 primary, core dimer inh) | NadD inh conf inactive
CN1CCC(NC(=O)c2cc(-c3cccc(Br)c3)nc3ccccc23)CC1	none
C[C@@H]1CN([C@H](C)CO)C(=O)c2cc(NC(=O)c3ccncc3)ccc2O[C@@H]1CN(C)C(=O)Nc1ccccc1	NadD block 61 (no result: PP1 inh, CTSL1 counter, PP5 primary, core dimer inh) | NadD inh conf 47
Cn1c(=O)c2cc(NC(=S)NC3CCCCC3)ccc2n1C/C=C/c1ccccc1	none (no result: PP1 inh, CTSL1 counter, PP5 primary, core dimer inh)
Cc1ccc2sc(NNC(=O)c3cc(=O)c4ccccc4o3)nc2c1C	NadD block 64.4 | NadD inh conf 70.2
Cc1ccccc1NC(=O)c1sc2nc3c(c(-c4ccco4)c2c1N)CCCC3	NadD block 33 | NadD inh conf inactive
Cc1snc(SCc2cccc(Cl)c2)c1C#N	none
C=CCSc1nc2sc(C)c(C)c2c(=O)n1CC=C	none
CCn1cc(/C=N/NC(=O)c2cc3c(ccc4ccccc43)o2)c2ccccc21	NadD block 36 | NadD inh conf 48
Cc1cc(-c2csc(N)n2)c(C)n1Cc1ccco1	NadD block 30.6 | NadD inh conf inactive
Cn1c(NCCN2CCCC2)nc2cc(-c3ccccc3)sc2c1=O	Myeloid diff 2 inconclusive (no result: PP1 inh, CTSL1 counter, PP5 primary, core dimer inh)

Screening results: PubChem, several laboratories
